“And” between values parts separate entries of the source, which are not always exact repeats. Identical values can stand only once.
How the values were obtained:
[1] = system: patients with T2D and CV disease; test: EMPA-REG OUTCOME post hoc analyses; parameters: species or system human; details: in vivo
[2] = system: isolated diabetic mouse hearts; test: Langendorff-perfused db/db hearts, stable isotope analysis
rats with CHF = format: in vivo, rat; details: 30 mg/kg PO
[3] = Empagliflozin 4-week crossover study, cardiac PET/CT; format: in vivo, human
[4] = 24-week empagliflozin appetite trial in overweight/obesity and T2D; format: in vivo, human
[5] = system: mouse and human primary PaSC and immortalized imPaSC; test: Signalling and gene expression in pancreatic stellate cells; format: cell-based; details: Met 0.1-10 mM
[6] = system: diabetic patients with chronic heart failure; format: in vivo, human; details: metformin 2 g/day for 3 months
glucokinase [7] = target: T1, glucokinase (Homo sapiens, UniProt P35557); details: type 2 diabetes (n=190); cited from earlier work
T1 sequence (P35557 1-465): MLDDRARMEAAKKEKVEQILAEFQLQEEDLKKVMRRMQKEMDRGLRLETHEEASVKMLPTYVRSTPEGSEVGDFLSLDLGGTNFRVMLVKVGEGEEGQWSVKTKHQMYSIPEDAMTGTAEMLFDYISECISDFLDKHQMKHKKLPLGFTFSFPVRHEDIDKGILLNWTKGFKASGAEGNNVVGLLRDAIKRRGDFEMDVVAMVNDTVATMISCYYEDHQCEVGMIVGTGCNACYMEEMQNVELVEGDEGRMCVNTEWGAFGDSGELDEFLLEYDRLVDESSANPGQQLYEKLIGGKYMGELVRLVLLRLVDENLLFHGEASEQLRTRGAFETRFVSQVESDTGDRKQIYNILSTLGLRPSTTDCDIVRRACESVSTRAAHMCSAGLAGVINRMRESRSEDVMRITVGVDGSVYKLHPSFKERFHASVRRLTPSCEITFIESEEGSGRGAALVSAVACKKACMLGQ

glucokinase [8] = target: T1, glucokinase; test: Simplici-T1 Phase 1b/2 trial; format: in vivo
[9] = system: human hepatocytes (HepG2); test: GDF15 and FGF21 expression in hepatocytes; format: cell-based; details: 2 mM, up to 24-h
[10] = system: patients with type 2 diabetes; test: Network meta-analysis of antidiabetic medications on blood pressure; parameters: species or system human; details: frequentist random-effects network meta-analysis, 192 studies
[11] = Portal vein and arterialized lactate after oral metformin; format: in vivo, human; details: 90 minutes after 1000 mg oral
[12] = Serum uteroglobin before and after metformin monotherapy; format: in vivo, human; details: after 12 months monotherapy; before 14.43±0.97; n=20
[13] = Intrajejunal metformin with or without bile exclusion or TCA, T2DM; format: in vivo, human; details: 1 g intrajejunal; endogenous bile included
[14] = 42-h fast crossover trial with or without metformin; format: in vivo, human; details: 1 g twice daily for a week
human heart = test: Metformin uptake in the human heart by PET scanning; format: in vivo
[15] = metformin vs placebo crossover in DM and chronic heart failure; format: in vivo, human; details: 2 g/day, 3 months vs placebo
DIO C57/B6 mice = test: gastric emptying and weight in DIO mice; format: in vivo, mouse; details: 14-day
[16] = DIO mice under 50% dietary restriction, indirect calorimetry; format: in vivo, mouse
[17] = Insulin icodec vs IGlar U100 26-week phase 2 trial; format: in vivo, human
Summary of the method: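 Randomized, double-blind, double-dummy, treat-to-target phase 2 trial lasting 26 weeks. Participants were insulin-naïve adults with T2D and HbA1c 7.0-9.5% on metformin ± DPP4i, randomized 1:1 (n=247). Starting doses were 70 U once weekly or 10 U once daily, titrated weekly to a pre-breakfast SMBG target of 3.9-6.0 mmol/L. The primary endpoint was HbA1c change from baseline to week 26; FPG and mean weekly dose over the last two weeks were secondary.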

[18] = stated as background; cited from earlier work
[19] = system: individuals with type 2 diabetes; test: insulin icodec PK/PD trial; parameters: species or system human; details: in vivo
individuals with obesity = format: in vivo, human
HG-CD34+ stem cells = test: ROS production in CD34+ stem cells; format: cell-based, human; details: n=3
[20] = system: human ventricular cardiac fibroblasts (HCF); test: Human ventricular cardiac fibroblasts, mRNA expression by RT-qPCR; format: cell-based; details: TGF-β treatment; p<0.01
[21] = seven- and ninety-day treatment

## OC[C@H]1O[C@@H](c2ccc(Cl)c(Cc3ccc(O[C@H]4CCOC4)cc3)c2)[C@H](O)[C@@H](O)[C@@H]1O [EMPA, empagliflozin]
[1]
  patients with insulin dose reduction >10%: 14.0%
[2]; 1 μM, 35 min, 13C glucose perfusion, vehicle 58 ± 2
  13C labeling of lactate: 50 ± 3%
[2]; 1 μM, 35 min, vehicle 5.2 ± 0.8
  glucose-6-phosphate content: 3.3 ± 0.4 AU
[2]; 13C palmitate perfusion, vehicle 79 ± 1
  13C labeling of α-KG: 86 ± 1%
Rats with CHF; long-term (90 days)
  myocardial perfusion: increased
Rats with CHF; long-term (90 days), p=0.06
  exercise capacity: increased
Rats with CHF; [21]
  LV EDP: reductions
  LV ESP: increases
[3]; 18F-FDG PET, placebo 1.4±0.6
  myocardial glucose uptake (MGU): 0.6±0.6 μmol/100g/min
[3]; four weeks, placebo 9.4 ± 2.2
  48-hour mean blood glucose: 8.0 ± 0.9
[3]; in vivo
  reduction of postabsorptive myocardial glucose uptake: 57%
[3]; placebo 0.8±3
  circulating FFA: 1.0 ± 0.4 mmol/L
[3]; placebo 1.1±0.6
  FFA esterification rate: 1.3±0.7 μmol/100g/min
[3]; placebo 8.0±3.1
  myocardial FFA oxidation rate: 7.2±3.1 μmol/100g/min
[3]; placebo 9.1±3.2
  total FFA uptake rate: 8.4±3.6 μmol/100g/min
[3]; placebo 9.77 ± 1.34
  myocardial oxygen consumption: 8.97 ± 1.11 ml/100g/min
[3]; placebo 27.7±4.5
  myocardial external energy efficiency: 29.5±7.3%
[3]; placebo 65 ± 8
  3-hydroxybutyrate: 130 ± 17 µmol/L
[3]; placebo 92±8
  24-hour mean arterial pressure: 88±5 mmHg
[4]; 12-weeks, 3-hour mixed meal tolerance test, P = 0.003
  circulating PYY vs placebo: elevated
[4]; overall across follow-up, P = 0.016
  circulating GLP-1 vs placebo (GEE): higher

## CN(C)C(=N)N=C(N)N [MET, metformin]
[5]
  levels of yes-associated protein 1 (YAP): inhibited
[6]
  cardiac functions as assessed by echocardiography and spiroergometry: did not change
[6]; compared to placebo
  HbA1c: reduced

## CCCO[C@H]1CC[C@H](N(C(=O)Nc2ncc(SCC(=O)O)s2)C2CCCCC2)CC1 [TTP399]
Glucokinase [7]
  A1C vs placebo: −0.9%
Glucokinase [8]; 12 weeks
  plasma β-hydroxybutyrate or urine ketones vs placebo: no significant or clinically relevant increases
  severe hypoglycemia: No incidents
Glucokinase [8]; Part 1 (n=19)
  improvement of TIR 70-180 vs placebo: 12%
Glucokinase [8]; Part 2 (n=85), 12 weeks
  A1C vs placebo, trial product estimand: -0.32% and -0.3%
Glucokinase [8]; Part 2, ITT
  improvement of (daytime) TIR: 8%
Glucokinase [8]; Part 2, placebo 12%
  responders: 42%

## CN(C)C(=N)N=C(N)N [metformin]
[9]
  increase of FGF21 mRNA: 12 fold
  increase of GDF15 mRNA: 4 fold
[10]
  systolic blood pressure, mean difference compared to placebo: -1.21 mmHg
[11]
  increase of lactate concentration, arterialized blood: 2%
[11]; n=8 cirrhotic participants
  increase of lactate concentration, portal vein: 23%
[12]
  serum uteroglobin: 16.47 ± 1.33 ng/mL
[13]
  plasma glucose iAUC 0-180 min: 516 ± 46 mmol·min/L
[14]; without 146 ± 30
  serum FGF21: 156 ± 29 ng/mL
[14]; without 607 ± 89
  serum GDF15: 1004 ± 61 ng/mL
Human heart
  metformin uptake in healthy human hearts: no uptake
[15]
  GLP-1 and peptide YY during meal test: increased

## CC[C@H](C)[C@H](NC(=O)[C@H](CC(C)C)NC(=O)[C@H](Cc1c[nH]c2ccccc12)NC(=O)[C@H](CCC(N)=O)NC(=O)[C@@H](NC(=O)[C@H](Cc1ccccc1)NC(=O)[C@H](C)NC(=O)[C@H](CCCCNC(=O)COCCOCCNC(=O)COCCOCCNC(=O)CC[C@H](NC(=O)CCCCCCCCCCCCCCCCCCC(=O)O)C(=O)O)NC(=O)[C@H](CCC(N)=O)NC(=O)[C@H](C)NC(=O)[C@@H](NC(=O)[C@H](CCCCN)NC(=O)[C@H](CC(=O)O)NC(=O)[C@H](CC(C)C)NC(=O)C(C)(C)NC(=O)[C@@H](NC(=O)[C@H](CO)NC(=O)[C@H](Cc1ccc(O)cc1)NC(=O)[C@H](CC(=O)O)NC(=O)[C@H](CO)NC(=O)[C@@H](NC(=O)[C@H](Cc1ccccc1)NC(=O)[C@@H](NC(=O)CNC(=O)[C@H](CCC(=O)O)NC(=O)C(C)(C)NC(=O)[C@@H](N)Cc1ccc(O)cc1)[C@@H](C)O)[C@@H](C)O)[C@@H](C)CC)[C@@H](C)CC)C(C)C)C(=O)N[C@@H](C)C(=O)NCC(=O)NCC(=O)N1CCC[C@H]1C(=O)N[C@@H](CO)C(=O)N[C@@H](CO)C(=O)NCC(=O)N[C@@H](C)C(=O)N1CCC[C@H]1C(=O)N1CCC[C@H]1C(=O)N1CCC[C@H]1C(=O)N[C@@H](CO)C(N)=O [tirzepatide]
DIO C57/B6 mice
  GE delay after chronic treatment: abolished after 14-day chronic treatment
[16]; 3 nmol/kg QD, 14 days, vehicle 15.2±1.2, pair fed 17.0±0.7
  weight loss during dietary restriction: 22.4±1.3%
[16]; during DR
  increase of fat utilization vs vehicle: more than 30%
[16]; reduction, indirect calorimetry
  energy expenditure during dietary restriction: maintained similar to levels prior to DR

## Insulin icodec
[17]; 95% CI 0.69, 0.94
  estimated treatment ratio of weekly dose vs IGlar U100: 0.81
[17]; 95% CI -0.38, 0.02
  estimated treatment difference HbA1c vs IGlar U100: -0.18%
[17]; 95% CI -0.66, 0.23
  estimated treatment difference FPG vs IGlar U100: -0.22 mmol/L
[17]; baseline 8.1 icodec, 8.0 IGlar U100
  estimated mean HbA1c at week 26: 6.7%
[17]; in vivo
  estimated mean FPG at week 26: 6.84 mmol/L
  estimated mean weekly insulin dose, last two weeks: 229 U/week
[17]; on-treatment period
  level 2 and 3 hypoglycaemia: 53 events per 100 patient years of exposure
[17]; week 26
  estimated mean change in HbA1c from baseline: -1.33 %-points
[18]
  terminal half-life: ~ 196 hours

## insulin icodec
[19]
  geometric mean half-life (t½): 196 h

## liraglutide
Individuals with obesity; liraglutide 3.0 mg/day, with or without exercise, PLA -0.7
  change in heart rate during the 1-year treatment phase: 3.7 min⁻¹
Individuals with obesity; no group differences
  systolic and diastolic BP during the 1-year treatment phase: decreased
HG-CD34+ stem cells
  HG-induced production of ROS: significant reduction

## transforming growth factor beta [TGF-β]
[20]
  TNC expression in HCF: upregulated TNC expression
